Activity calls are given as the source filed them. The rule behind the calls is not given here.
Legend:
[1] = biological target: T1, Lanosterol synthase (Pneumocystis carinii, UniProt Q96WJ0); experiment: Inhibition of Pneumocystis carinii oxidosqualene cyclase
T1 sequence (Q96WJ0 whole entry): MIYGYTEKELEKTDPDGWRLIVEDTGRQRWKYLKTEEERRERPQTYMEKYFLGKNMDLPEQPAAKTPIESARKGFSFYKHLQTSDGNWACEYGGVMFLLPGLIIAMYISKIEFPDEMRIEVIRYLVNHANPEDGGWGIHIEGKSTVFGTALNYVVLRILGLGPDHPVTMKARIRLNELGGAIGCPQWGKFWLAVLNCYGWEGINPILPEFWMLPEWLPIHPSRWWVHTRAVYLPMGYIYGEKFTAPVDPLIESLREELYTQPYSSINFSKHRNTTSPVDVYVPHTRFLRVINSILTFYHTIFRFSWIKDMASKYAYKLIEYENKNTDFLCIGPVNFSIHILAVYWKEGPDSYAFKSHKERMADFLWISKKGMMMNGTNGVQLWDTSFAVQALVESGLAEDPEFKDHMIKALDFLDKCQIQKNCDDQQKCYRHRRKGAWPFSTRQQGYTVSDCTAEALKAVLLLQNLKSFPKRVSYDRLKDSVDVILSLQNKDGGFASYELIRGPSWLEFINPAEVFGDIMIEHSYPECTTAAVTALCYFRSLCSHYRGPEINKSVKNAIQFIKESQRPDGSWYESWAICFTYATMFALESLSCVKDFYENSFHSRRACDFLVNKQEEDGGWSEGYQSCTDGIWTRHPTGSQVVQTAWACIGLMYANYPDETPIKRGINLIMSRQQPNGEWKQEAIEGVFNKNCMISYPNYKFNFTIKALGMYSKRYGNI

[2] = system: NIH3T3; experiment: Inhibition of sterol biosynthesis in Swiss Albino mouse 3T3 cells assessed as incorporation of [2-14C]acetate in cholesterol at 1 uM; format: functional; parameters: scale not given: the % may be the effect or the level left
How it was run: (§1)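 3T3 fibroblasts (7×10^4 cells) were grown 24 h in DMEM with 10% lipid-depleted serum, then preincubated 3 h with inhibitor. [2-14C]acetate (1 uCi/well) was added for a further 3 h. Cells were lysed in 0.1 N NaOH and saponified in methanolic KOH (1 h, 80 °C). Nonsaponifiable lipids were extracted and separated by TLC against sterol standards. Label is given as % of total radioactivity in sterols, mean ± SD of two experiments in duplicate.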

[3] = system: NIH3T3; experiment: Inhibition of sterol biosynthesis in Swiss Albino mouse 3T3 cells assessed as incorporation of [2-14C]acetate in lanosterol at 1 uM; format: functional; parameters: scale not given: the % may be the effect or the level left; how it was run: as §1
[4] = system: NIH3T3; experiment: Inhibition of sterol biosynthesis in Swiss Albino mouse 3T3 cells assessed as incorporation of [2-14C]acetate in […]-dioxidosqualene at 1 uM; format: functional; parameters: scale not given: the % may be the effect or the level left; how it was run: as §1
[5] = system: NIH3T3; experiment: Inhibition of sterol biosynthesis in Swiss Albino mouse 3T3 cells assessed as incorporation of [2-14C]acetate in 2,3-oxidosqualene at 1 uM; format: functional; parameters: scale not given: the % may be the effect or the level left; how it was run: as §1
[6] = system: NIH3T3; experiment: Inhibition of sterol biosynthesis in Swiss Albino mouse 3T3 cells assessed as incorporation of [2-14C]acetate in squalene at 1 uM; format: functional; parameters: scale not given: the % may be the effect or the level left; how it was run: as §1
[7] = system: NIH3T3; experiment: Inhibition of sterol biosynthesis in Swiss Albino mouse 3T3 cells assessed as decrease in incorporation of [2-14C]acetate in cholesterol at 50 uM; format: functional; parameters: scale not given: the % may be the effect or the level left; how it was run: as §1
[8] = system: Trypanosoma cruzi; experiment: Inhibition of Trypanosoma cruzi oxidosqualene cyclase at 10 uM
[9] = biological target: T2, Lanosterol synthase ERG7 (Saccharomyces cerevisiae S288c) (UniProt P38604); experiment: Inhibition of Saccharomyces cerevisiae oxidosqualene cyclase at 10 uM
T2 sequence (whole entry): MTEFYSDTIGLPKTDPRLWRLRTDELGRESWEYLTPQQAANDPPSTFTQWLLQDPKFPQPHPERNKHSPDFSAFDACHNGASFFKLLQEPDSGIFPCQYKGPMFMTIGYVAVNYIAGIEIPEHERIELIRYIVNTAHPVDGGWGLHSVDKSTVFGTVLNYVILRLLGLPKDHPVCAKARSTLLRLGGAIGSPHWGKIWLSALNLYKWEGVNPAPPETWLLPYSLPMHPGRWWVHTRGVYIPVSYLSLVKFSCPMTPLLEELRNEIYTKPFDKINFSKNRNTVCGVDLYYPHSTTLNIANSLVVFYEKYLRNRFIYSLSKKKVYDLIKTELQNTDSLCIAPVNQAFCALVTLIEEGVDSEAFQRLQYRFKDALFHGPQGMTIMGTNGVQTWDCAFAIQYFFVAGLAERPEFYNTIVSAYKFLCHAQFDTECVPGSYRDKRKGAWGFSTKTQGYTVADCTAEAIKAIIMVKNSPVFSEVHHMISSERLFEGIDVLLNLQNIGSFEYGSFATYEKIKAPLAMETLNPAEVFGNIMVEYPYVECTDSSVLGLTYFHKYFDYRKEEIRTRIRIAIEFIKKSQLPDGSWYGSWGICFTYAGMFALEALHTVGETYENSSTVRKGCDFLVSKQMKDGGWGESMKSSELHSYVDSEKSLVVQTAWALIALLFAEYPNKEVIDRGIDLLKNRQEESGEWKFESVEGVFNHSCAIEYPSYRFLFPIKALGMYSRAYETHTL

[10] = biological target: T3, Lanosterol synthase (Homo sapiens) (UniProt P48449); experiment: Inhibition of human oxidosqualene cyclase expressed in Pichia pastoris cells at 10 uM
T3 sequence (whole entry): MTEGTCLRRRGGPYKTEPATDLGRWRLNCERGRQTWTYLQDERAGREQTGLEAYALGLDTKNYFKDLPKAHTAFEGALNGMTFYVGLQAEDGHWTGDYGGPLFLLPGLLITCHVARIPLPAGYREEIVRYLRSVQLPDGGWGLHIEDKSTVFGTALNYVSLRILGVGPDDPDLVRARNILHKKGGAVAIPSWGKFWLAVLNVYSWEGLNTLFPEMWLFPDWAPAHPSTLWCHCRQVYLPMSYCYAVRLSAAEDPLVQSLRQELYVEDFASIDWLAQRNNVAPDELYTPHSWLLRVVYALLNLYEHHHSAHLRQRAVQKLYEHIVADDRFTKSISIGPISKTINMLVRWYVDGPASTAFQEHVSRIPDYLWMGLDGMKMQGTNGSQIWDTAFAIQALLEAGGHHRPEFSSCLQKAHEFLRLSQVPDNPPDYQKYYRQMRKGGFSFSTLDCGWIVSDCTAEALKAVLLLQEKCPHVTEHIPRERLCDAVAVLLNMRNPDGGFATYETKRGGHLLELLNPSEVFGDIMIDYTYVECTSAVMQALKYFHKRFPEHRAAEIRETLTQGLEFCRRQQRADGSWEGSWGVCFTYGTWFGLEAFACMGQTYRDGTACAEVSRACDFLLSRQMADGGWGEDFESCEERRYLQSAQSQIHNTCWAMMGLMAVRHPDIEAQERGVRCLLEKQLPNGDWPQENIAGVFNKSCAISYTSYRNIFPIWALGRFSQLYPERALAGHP

[11] = Inhibition of Trypanosoma cruzi oxidosqualene cyclase
[12] = biological target: T4, Lanosterol synthase ERG7 (Saccharomyces cerevisiae S288c, UniProt P38604); experiment: Inhibition of Saccharomyces cerevisiae oxidosqualene cyclase
T4 sequence (P38604 whole entry): T2 sequence (whole entry)

[13] = biological target: T5, Lanosterol synthase (Homo sapiens, UniProt P48449); experiment: Inhibition of human oxidosqualene cyclase expressed in Pichia pastoris cells
T5 sequence (P48449 whole entry): T3 sequence (whole entry)

[14] = biological target: T6, Lanosterol synthase (Pneumocystis carinii) (UniProt Q96WJ0); experiment: Inhibition of Pneumocystis carinii oxidosqualene cyclase at 10 uM
T6 sequence (whole entry): T1 sequence (Q96WJ0 whole entry)

Row | IC50 [1] [nM] | inhibition [8] [%] | Activity [9] | inhibition [10] [%] | IC50 [11] [nM] | IC50 [12] [nM] | IC50 [13] [nM] | inhibition [14] [%] | inhibition [9] [%] | Compound | Activity [2] [%] | Activity [3] [%] | Activity [4] [%] | Activity [5] [%] | Activity [6] [%] | Activity [7] [%]
1 | 10000 | < 20 | inactive | < 20 | – | – | – | – | – | C/C(=C\COCCCc1cccc2ccccc12)CC/C=C(\C)CCCN(C)C | 72.7 | 5 | 3.2 | 12.5 | 6.6 | 30
2 | 360 | – | – | – | 2700 | 1780 | 850 | – | – | CCCCCCOC/C=C(\C)CC/C=C(\C)CCCN(C)C | 35.5 | 7.9 | 22.3 | 29.6 | 4.6 | –
3 | – | < 20 | – | < 20 | – | – | – | < 20 | – | C/C(=C\COCCCc1ccccc1)CC/C=C(\C)CCC(=O)N(C)C | 84.6 | 3.2 | 2.8 | 4.6 | 4.8 | >50
4 | 330 | – | – | – | 470 | 450 | 1100 | – | – | C/C(=C\COCCCc1ccccc1)CC/C=C(\C)CCCN(C)C | 31.3 | 5.5 | 30.4 | 27.9 | 5.5 | –
5 | – | < 20 | inactive | < 20 | – | – | – | < 20 | – | C/C(=C\CO)CC/C=C(\C)CCCN(C)C | 88.2 | 2.5 | 1.3 | 3.9 | 4.1 | 30
6 | 1700 | – | – | – | 7400 | – | 4500 | – | < 20 | C/C(=C\COCCCc1ccc(-c2ccccc2)cc1)CC/C=C(\C)CCCN(C)C | 53.2 | 6.4 | 18 | 17.5 | 4.9 | –

From ChEMBL document CHEMBL1138372, “Design, synthesis, and biological evaluation of new (2E,6E)-10-(dimethylamino)-3,7-dimethyl-2,6-decadien-1-ol ethers as inhibitors of human and Trypanosoma cruzi oxidosqualene cyclase” (Bioorg Med Chem Lett, 2007)
